High-throughput results as filed in PubChem.
CHRM4 PAM = potentiates acetylcholine response at human M4 receptor; 360,000 tested, 0.4% active; AID 624126; activation, % at 3 µM; P08173; CHO-K1 hM4/Gqi5, Fluo-8 calcium fluorescence, ACh EC20; 0% = ACh EC20, 100% = maximal ACh;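 active = activation above its plate's cutoff, the mean activation of sample wells plus 3 SD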
CHRM5 antagonist = CHRM5 antagonism in calcium assay. 360,000 tested, 0.59% active. P08912. CHO-hM5 cells, Fluo-8 calcium fluorescence, ACh EC80. AID 624040. inhibition, % at 3 µM;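 active = inhibition above a per-plate cutoff, the mean of that plate's test compounds plus 3 SD, cut at about 27% in these data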
Target sequence (P08912 whole entry, looked up): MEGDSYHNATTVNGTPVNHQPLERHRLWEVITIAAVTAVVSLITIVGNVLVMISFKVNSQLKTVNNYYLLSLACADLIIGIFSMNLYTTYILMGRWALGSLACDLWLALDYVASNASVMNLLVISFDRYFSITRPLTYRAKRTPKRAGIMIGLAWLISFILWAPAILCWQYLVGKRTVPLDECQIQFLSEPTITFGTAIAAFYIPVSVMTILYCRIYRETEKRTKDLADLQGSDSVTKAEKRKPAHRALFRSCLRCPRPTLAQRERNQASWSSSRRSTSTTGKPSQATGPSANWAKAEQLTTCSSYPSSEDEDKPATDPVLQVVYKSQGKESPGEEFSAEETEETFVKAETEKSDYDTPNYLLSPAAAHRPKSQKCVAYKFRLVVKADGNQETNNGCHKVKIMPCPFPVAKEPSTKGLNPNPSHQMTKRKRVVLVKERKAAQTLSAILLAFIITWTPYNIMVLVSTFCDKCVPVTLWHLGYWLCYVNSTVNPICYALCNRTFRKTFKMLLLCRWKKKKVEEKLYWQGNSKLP
M4 ag = agonists of human muscarinic M4 receptor (CHRM4); 360,000 tested, 0.14% active; AID 624127; P08173; CHO-K1 hM4/Gqi5, Fluo-8 calcium fluorescence; vehicle 0%, full acetylcholine response 100%; activation, % at 3 µM;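 active = activation above the run mean over all test wells plus 3 SD, cut at about 32% in these data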;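 note: peak over basal fluorescence ratio per well then scaled between controls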
M4 antag = blocks acetylcholine activation of human M4 receptor; P08173; inhibition, % at 3 µM; 360,000 tested, 0.73% active; CHO-hM4 cells, ACh EC80, Fluo-8 calcium fluorescence; AID 624125;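 active = inhibition above its plate's cutoff, the mean inhibition of sample wells plus 3 SD, cut at about 27% in these data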
M5 PAM = CHRM5 positive allosteric modulation; P08912; CHO-K1 hM5, Fluo-8 calcium, ACh EC20 PAM; 0% = ACh EC20, 100% = ACh EC100; activation, % at 3 µM; 360,000 tested, 0.3% active; AID 624038;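 active = activation above the run cutoff, the mean activation of all test compounds plus 3 SD, cut at about 18% in these data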
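System: CHO-K1 hM5 cells. Reagent: acetylcholine, EC20 level. Compound dosing: single dose, 3 µM nominal final test concentration. Timing: Post-acetylcholine fluorescence recording 140 s. Detection: Fluo-8 calcium fluorescence. Read-out: % activation, ACh-normalized. Benchmarks: ACh EC20 and EC100 wells. Repeats: singlicate, one well per test compound.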
CHRM5 agonist = agonists of human muscarinic M5 receptor (CHRM5) | P08912 | CHO-K1 hM5 cells, Fluo-8 calcium fluorescence; 0% DMSO wells, 100% maximal acetylcholine response | activation, % at 3 µM | 360,000 tested, 0.19% active | AID 624037;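 active = activation above the run's mean over test compounds plus 3 SD, cut at about 23% in these data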;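 note: signal is peak over basal fluorescence ratio across the kinetic read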
Hits are given with their value; i = inactive; + = active, no number. The list is not random: actives were taken first. Their share in the collection is about 1.9%.

SMILES	CHRM4 PAM	CHRM5 antagonist	M4 ag	M4 antag	M5 PAM	CHRM5 agonist
C=CCN1C(=O)c2ccc(C(=O)NCC(=O)Nc3c(C)cc(C)cc3C)cc2C1=O	i	i	i	i	i	i
CCc1noc(C)c1C(=O)N(CC(C)C)c1c(N)n(Cc2ccccc2)c(=O)[nH]c1=O	i	i	i	i	i	i
CCOc1ccc(N/C(N)=N/c2nc(C)cc(C)n2)cc1	i	39	50	50	i	i
Cc1ccc(N2C(=O)c3ccccc3NC2c2ccccc2O)cc1 (centres undefined)	i	i	i	45	i	i
CCOC1=C2[C@@H](CN(S(=O)(=O)c3ccccc3C)[C@H]2c2ccc(Cl)cc2)[C@H]2C(=O)N(c3ccccc3)C(=O)[C@H]2C1	i	i	i	i	i	i
N#CC(C#N)=C1C=C2C=C(N3CCCCCC3)CCC2CC1 (centres undefined)	i	103	746	96	i	+
COC(=O)C1(c2ccccc2)NC(c2cccs2)C2C(=O)N(C)C(=O)C21 (centres undefined)	i	i	i	i	i	i
CCN1/C(=C/C=C/c2sc3ccccc3[n+]2CC)Sc2ccccc21	i	i	i	i	i	i
Cc1ccc(C(=O)N2CCN(c3ccc([N+](=O)[O-])c(NCc4ccco4)c3)CC2)cc1	31.2	i	i	i	i	i
Cc1cc(NC(=O)c2cccnc2)ccc1NC(=O)c1cc2ccccc2o1	i	i	33	i	i	i
O=C(c1ccc(OC2CCN(Cc3ccccn3)CC2)cc1)N1CCCC(O)C1 (centres undefined)	i	i	i	i	24	i
COc1ccc(NC(=O)C(c2cc3c(cc2[N+](=O)[O-])OCO3)N(C)c2ccccc2)cc1 (centres undefined)	i	i	i	i	i	i
CC1CCCC(NC(=O)C2CC(=O)N(Cc3ccccc3)C2)C1C (centres undefined)	i	i	i	i	i	i
Fc1ccccc1COc1cccc(/C=N/n2cnnc2)c1	i	i	i	i	i	i
CCc1nc2ccc(C(=O)NCCc3c[nH]c4ccccc34)cn2c1N(C)Cc1ccc(N(C)C)cc1	i	i	i	i	i	i
CN1CCN(c2cc(-c3ccccc3)nc3cc(-c4ccc(F)cc4)nn23)CC1	i	i	i	i	i	i
Cc1cccc(OCc2nnc(SCCC(=O)O)n2-c2ccccc2)c1	i	i	i	i	i	i
Cc1ccc(C(C(=O)NC2CCCCC2)N2CCCC2)cc1 (centres undefined)	i	i	i	i	i	i
O=C(NCCc1ccc(F)cc1)c1ccncc1	i	i	i	i	i	i
CC(Oc1ccc(Br)cc1)C(=O)Nc1ccc(S(=O)(=O)NC2=NCCCCC2)cc1 (centres undefined)	i	i	39	i	i	29
Cc1onc(-c2ccccc2)c1C(=O)NNC(=S)NC(=O)c1ccc(Cl)cc1Cl	i	i	113	i	i	30
CC(C)Cc1ccc(C(C)C(=O)Nc2ccccc2O)cc1 (centres undefined)	i	50.5	42.9	38.2	i	40.7
CCOC(=O)C(NC(=O)c1ccccc1)(OCC1(CC)COC1)C(F)(F)F (centres undefined)	i	i	i	i	i	i
Cc1c(Cl)cccc1NC(=S)Nc1ccc(S(=O)(=O)Nc2ncccn2)cc1	i	i	i	i	i	i
COc1ccccc1/C=C/C(=O)OCCN1C(=O)c2ccccc2C1=O	i	i	i	79	i	i
SMILES	CHRM4 PAM	CHRM5 antagonist	M4 ag	M4 antag	M5 PAM	CHRM5 agonist
CC1CC2(CCCCC2)N2C(=O)C(=O)c3cccc1c32 (centres undefined)	i	i	i	i	i	63
CN(C)CCOC(=O)C1(c2ccccc2)CCCC1	i	86	i	77	i	i
S=C1NC[C@H](Cc2ccccc2)N1CC1CCN(CCCC2CCCC2)CC1	i	i	i	42	i	i
CCNC(=S)N/N=C/c1cc(C)ccc1C	i	i	i	i	i	i
O=C(NCc1cccs1)c1ccc2sc([C@@H]3O[C@H](CO)[C@H](O)[C@H](O)[C@H]3O)nc2c1	16	i	i	i	i	i
O=C(CN1CCCCC1)N1CCCc2ccccc21	i	i	i	i	i	i
CCC(=O)Nc1cccc(NC(=O)CSc2nc3c(c(=O)n(C)c(=O)n3C)n2C)c1	i	i	i	i	i	i
Cc1c(NC(=O)C(C)OC(=O)c2ncc(Cl)c(Cl)c2Cl)c(=O)n(-c2ccccc2)n1C (centres undefined)	i	i	i	i	i	i
CC(C(=O)Nc1cccnc1)n1cc([N+](=O)[O-])cn1 (centres undefined)	i	i	i	i	i	i
CC1(C(=O)NCC2CC2)CCN1C(=O)C1(c2ccc(Cl)cc2)CC1 (centres undefined)	i	i	i	i	i	i
CC(Sc1ccsc1[N+](=O)[O-])C(=O)NCc1ccco1 (centres undefined)	23	i	i	i	i	i
CC(=O)Nc1ccc(C(=O)NC2CCSc3ccccc32)cc1 (centres undefined)	i	i	i	i	i	i
CC(C)(CN1CCN(c2ccccc2)CC1)NS(=O)(=O)c1ccccc1	i	i	i	31	i	i
CC(Oc1ccc(Cl)cc1)C(=O)Nc1ccc(S(=O)(=O)N2CCOCC2)cc1 (centres undefined)	i	i	52.9	i	i	38.3
CCc1nc2ccc(C(=O)N3CCCCC3)cn2c1N(C)CCCc1ccccc1	i	i	i	33	i	i
O=C(CCCCCn1c(=S)[nH]c2cc3c(cc2c1=O)OCO3)N1CCN(C2CCCCC2)CC1	i	30.9	i	i	i	i
CCCCNC(=O)c1nc(C2CCN(S(=O)(=O)c3c(F)cccc3F)CC2)oc1-c1cccc(C(F)(F)F)c1	i	i	i	i	i	i
Cc1cc(Cl)ccc1OCC(=O)Nc1ccncc1	i	33	i	i	i	i
CCN(c1ccc(OC)cc1)S(=O)(=O)N1CCCC(C(=O)NC(C)c2ccccc2)C1 (centres undefined)	i	i	i	i	i	i
CN(C)CCNC(=O)Cn1ccc2cc(S(=O)(=O)N3CCCCC3)ccc21	i	i	i	i	i	i
